Source: ChEMBL document CHEMBL4382248, “Optimization of a 1,3,4-oxadiazole series for inhibition of Ca2+/calmodulin-stimulated activity of adenylyl cyclases 1 and 8 for the treatment of chronic pain” (Eur J Med Chem, 2019)

What was measured:
Type in all cases: cell-based
Homo sapiens = organism: Homo sapiens; assay: Selectivity ratio of IC50 for human AC8 expressed in HEK293 cells to IC50 for human AC1 expressed in HEK293 cells
[1] = Cytotoxicity against HEK293 cells expressing human AC1 at 30 uM preincubated for 30 mins followed by A23187 stimulation and measured after 1 hr by CellTiter-Glo luminescent cell viability assay relative to control; details: HEK293 cells expressing human AC1, read-out: Activity
Summary of the method: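 Cytotoxicity in HEK lines stably expressing AC1 or AC8: single 30 µM dose, 90 min incubation. Viability was read by luminescent ATP reporter as % of DMSO-treated (100%) and Triton-X-treated (0%) controls.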

Adenylate cyclase type 8 [2] = molecular target: T1, Adenylate cyclase type 8 (Homo sapiens, UniProt P40145); assay: Inhibition of human AC8 expressed in HEK293 cells assessed as decrease in A23187-stimulated cAMP accumulation at 30 uM preincubated for 30 mins followed by A23187 stimulation and measured after 1 hr by fluorescence assay relative to control
T1 sequence (P40145 whole entry): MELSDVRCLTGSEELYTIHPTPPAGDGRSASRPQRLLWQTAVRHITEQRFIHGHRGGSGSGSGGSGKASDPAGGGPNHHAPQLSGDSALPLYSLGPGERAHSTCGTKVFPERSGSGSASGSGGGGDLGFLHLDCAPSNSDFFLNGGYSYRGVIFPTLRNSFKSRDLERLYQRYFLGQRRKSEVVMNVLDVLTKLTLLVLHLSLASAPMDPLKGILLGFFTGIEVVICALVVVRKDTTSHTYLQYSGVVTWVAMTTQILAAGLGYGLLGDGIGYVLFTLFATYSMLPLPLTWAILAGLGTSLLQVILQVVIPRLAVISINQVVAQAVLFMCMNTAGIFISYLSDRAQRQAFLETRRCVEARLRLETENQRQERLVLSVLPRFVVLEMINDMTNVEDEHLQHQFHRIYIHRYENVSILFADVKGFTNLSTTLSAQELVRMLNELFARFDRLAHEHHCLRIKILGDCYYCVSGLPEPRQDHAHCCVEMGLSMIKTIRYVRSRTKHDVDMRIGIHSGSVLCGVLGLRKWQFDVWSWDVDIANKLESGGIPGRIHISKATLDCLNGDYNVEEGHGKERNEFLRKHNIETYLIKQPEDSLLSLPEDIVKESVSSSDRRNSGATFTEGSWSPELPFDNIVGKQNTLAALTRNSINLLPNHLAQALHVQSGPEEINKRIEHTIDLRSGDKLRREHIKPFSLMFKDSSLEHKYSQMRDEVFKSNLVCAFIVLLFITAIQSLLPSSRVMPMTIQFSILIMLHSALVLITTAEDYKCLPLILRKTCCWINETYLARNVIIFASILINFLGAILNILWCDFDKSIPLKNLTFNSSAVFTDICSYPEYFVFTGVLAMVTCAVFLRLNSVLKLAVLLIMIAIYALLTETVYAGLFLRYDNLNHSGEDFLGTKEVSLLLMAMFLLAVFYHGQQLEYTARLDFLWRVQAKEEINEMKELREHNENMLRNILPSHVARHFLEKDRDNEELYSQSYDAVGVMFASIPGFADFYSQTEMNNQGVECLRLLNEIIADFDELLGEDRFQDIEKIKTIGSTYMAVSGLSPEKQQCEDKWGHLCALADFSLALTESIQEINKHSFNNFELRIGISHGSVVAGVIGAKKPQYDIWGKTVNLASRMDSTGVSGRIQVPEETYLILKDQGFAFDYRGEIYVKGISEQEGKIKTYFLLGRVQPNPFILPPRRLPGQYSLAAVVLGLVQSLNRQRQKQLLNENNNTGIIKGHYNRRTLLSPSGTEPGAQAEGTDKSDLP
Summary of the method: (§1)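 HEK cells stably expressing AC1 or AC8; Ca2+/calmodulin-stimulated cAMP accumulation measured. Dose-response curves began at 30 µM. […] Values are the mean and SEM of three independent experiments.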

Adenylate cyclase type 1 [3] = molecular target: T2, Adenylate cyclase type 1 (Homo sapiens, UniProt Q08828); assay: Inhibition of human AC1 expressed in HEK293 cells assessed as decrease in A23187-stimulated cAMP accumulation preincubated for 30 mins followed by A23187 stimulation and measured after 1 hr by fluorescence assay; summary of the method: as §1
Target sequence in this assay (Q08828 whole entry): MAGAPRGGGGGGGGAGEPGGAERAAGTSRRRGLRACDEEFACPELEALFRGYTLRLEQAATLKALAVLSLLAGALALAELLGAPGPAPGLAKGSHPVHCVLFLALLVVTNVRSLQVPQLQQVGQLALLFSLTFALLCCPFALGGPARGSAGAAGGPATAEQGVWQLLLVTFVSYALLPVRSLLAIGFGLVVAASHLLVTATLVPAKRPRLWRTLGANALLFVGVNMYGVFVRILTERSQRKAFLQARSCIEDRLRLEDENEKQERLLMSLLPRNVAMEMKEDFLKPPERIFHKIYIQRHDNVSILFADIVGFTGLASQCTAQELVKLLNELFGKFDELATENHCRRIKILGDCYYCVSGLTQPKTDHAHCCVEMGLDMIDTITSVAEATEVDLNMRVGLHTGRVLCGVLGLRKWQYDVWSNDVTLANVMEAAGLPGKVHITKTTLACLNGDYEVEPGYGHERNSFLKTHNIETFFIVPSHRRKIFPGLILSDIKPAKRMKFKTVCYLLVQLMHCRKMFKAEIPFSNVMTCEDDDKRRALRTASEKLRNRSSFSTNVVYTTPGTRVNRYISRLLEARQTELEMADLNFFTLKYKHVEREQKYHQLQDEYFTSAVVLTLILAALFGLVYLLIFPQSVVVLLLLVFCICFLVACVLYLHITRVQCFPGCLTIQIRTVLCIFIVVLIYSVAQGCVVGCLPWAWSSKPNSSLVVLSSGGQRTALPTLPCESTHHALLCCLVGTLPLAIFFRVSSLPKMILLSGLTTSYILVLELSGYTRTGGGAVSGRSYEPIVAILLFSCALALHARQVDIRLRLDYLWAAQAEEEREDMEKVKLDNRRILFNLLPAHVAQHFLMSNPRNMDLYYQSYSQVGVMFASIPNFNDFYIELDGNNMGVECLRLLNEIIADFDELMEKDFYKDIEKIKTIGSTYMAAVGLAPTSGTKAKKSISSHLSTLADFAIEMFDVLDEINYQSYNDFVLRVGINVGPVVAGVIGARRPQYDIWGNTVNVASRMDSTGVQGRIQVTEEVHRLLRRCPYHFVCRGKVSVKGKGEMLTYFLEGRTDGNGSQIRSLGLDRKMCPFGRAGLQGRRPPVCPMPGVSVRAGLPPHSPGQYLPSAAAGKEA

Adenylate cyclase type 8 [4] = molecular target: T1, Adenylate cyclase type 8; assay: Inhibition of human AC8 expressed in HEK293 cells assessed as decrease in A23187-stimulated cAMP accumulation preincubated for 30 mins followed by A23187 stimulation and measured after 1 hr by fluorescence assay; summary of the method: as §1
[5] = molecular target: Adenylate cyclase type 2 (Homo sapiens) (UniProt Q08462); assay: Inhibition of human AC2 expressed in HEK293 cells assessed as PMA-stimulated cAMP accumulation at 30 uM preincubated for 30 mins followed by PMA stimulation and measured after 1 hr by fluorescence assay relative to control; design: scale not given: the % may be the effect or the level left
Sequence of Adenylate cyclase type 2 (Homo sapiens) (Q08462 whole entry): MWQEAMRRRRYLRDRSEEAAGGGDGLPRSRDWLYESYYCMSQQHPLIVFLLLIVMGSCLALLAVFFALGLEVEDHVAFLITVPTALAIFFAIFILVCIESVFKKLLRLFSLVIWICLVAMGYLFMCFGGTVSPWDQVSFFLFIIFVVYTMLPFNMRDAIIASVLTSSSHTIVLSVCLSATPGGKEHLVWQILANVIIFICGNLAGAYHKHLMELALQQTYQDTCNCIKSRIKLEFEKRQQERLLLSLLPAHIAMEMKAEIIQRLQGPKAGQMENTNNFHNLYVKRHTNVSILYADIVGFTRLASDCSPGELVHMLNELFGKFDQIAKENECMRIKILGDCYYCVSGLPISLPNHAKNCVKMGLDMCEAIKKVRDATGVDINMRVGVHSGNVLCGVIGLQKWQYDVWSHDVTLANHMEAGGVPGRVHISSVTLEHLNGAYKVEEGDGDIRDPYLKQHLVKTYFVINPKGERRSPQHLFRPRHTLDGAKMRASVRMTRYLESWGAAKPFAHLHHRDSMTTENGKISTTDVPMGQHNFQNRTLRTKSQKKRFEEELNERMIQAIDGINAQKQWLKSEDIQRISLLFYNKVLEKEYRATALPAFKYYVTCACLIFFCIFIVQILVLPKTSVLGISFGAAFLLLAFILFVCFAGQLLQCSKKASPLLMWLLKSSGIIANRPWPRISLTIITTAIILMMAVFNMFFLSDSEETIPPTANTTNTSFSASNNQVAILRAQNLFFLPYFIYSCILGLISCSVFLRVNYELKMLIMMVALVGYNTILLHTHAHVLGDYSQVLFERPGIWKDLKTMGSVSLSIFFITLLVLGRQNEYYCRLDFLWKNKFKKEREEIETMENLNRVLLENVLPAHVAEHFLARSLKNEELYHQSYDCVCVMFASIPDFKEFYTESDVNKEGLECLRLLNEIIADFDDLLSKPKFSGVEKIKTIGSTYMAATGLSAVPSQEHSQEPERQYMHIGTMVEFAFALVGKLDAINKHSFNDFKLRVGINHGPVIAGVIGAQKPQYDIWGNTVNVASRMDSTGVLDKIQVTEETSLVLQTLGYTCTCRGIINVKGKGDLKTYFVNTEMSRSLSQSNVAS
Summary of the method: (§2)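 Group 2 AC2 (PKC-stimulated) or group 3 AC (forskolin-stimulated) cells were exposed to a single 30 µM dose (n = 3). cAMP activity was normalized to DMSO controls set as 100%.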

[6] = molecular target: Adenylate cyclase type 5 (Homo sapiens) (UniProt O95622); assay: Inhibition of human AC5 expressed in HEK293 cells assessed as forskolin-stimulated cAMP accumulation at 30 uM preincubated for 30 mins followed by forskolin stimulation and measured after 1 hr by fluorescence assay relative to control; design: scale not given: the % may be the effect or the level left; summary of the method: as §2
Sequence of Adenylate cyclase type 5 (Homo sapiens) (O95622 whole entry, looked up): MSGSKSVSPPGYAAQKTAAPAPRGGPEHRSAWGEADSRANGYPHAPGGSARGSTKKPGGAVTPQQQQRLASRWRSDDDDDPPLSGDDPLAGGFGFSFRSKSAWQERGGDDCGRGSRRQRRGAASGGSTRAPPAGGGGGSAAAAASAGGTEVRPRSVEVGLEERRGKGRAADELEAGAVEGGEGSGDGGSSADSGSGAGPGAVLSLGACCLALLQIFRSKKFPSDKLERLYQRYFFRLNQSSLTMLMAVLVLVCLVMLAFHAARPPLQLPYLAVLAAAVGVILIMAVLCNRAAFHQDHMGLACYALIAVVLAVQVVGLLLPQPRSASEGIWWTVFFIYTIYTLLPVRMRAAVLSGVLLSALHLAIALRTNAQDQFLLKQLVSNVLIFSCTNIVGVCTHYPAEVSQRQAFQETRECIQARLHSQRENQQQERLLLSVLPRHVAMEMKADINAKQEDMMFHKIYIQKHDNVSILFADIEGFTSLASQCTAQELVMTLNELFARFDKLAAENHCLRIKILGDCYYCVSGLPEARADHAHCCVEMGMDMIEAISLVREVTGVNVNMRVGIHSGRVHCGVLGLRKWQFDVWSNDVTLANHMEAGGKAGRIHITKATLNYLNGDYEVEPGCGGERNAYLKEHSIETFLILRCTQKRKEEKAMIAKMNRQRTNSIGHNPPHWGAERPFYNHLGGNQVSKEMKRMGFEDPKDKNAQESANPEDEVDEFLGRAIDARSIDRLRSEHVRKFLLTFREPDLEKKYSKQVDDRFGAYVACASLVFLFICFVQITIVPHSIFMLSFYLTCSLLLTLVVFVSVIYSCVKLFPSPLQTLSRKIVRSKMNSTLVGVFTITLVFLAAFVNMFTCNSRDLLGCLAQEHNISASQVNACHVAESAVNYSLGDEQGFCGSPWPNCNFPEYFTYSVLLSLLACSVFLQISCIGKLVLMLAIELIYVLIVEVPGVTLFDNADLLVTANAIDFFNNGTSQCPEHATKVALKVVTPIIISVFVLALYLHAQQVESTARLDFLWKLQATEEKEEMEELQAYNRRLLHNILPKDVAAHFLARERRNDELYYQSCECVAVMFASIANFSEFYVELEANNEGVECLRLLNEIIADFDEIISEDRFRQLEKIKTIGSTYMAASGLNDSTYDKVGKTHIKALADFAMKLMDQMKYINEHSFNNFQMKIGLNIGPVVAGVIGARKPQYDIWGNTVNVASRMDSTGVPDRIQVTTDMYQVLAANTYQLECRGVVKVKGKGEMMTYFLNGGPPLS

Adenylate cyclase type 1 [7] = molecular target: T2, Adenylate cyclase type 1; assay: Inhibition of human AC1 expressed in HEK293 cells assessed as decrease in A23187-stimulated cAMP accumulation at 30 uM preincubated for 30 mins followed by A23187 stimulation and measured after 1 hr by fluorescence assay relative to control; summary of the method: as §1
Target sequence in this assay (Q08828 whole entry, looked up): as the sequence (Q08828 whole entry) above

Row | Compound | Ratio IC50 (Homo sapiens) | viability at 1 h, 30 µM [1] [%] | inhibition (Adenylate cyclase type 8 [2]) [%] | also measured
1 | Cc1ccc(C(=O)Nc2nnc(-c3ccc(F)cc3)o2)cc1C(F)(F)F | 1.9 | 133 |  | 
2 | Cc1ccc(C(=O)Nc2nnc(-c3ccc(F)cc3)o2)cc1C |  | 95 | 42 | 
3 | O=C(Nc1nnc(C2CCCCC2)o1)c1ccc(Br)cc1 | 2.9 | 108 |  | 
4 | COc1ccc(-c2nnc(NC(=O)c3cc(-c4cccs4)nc4ccccc34)o2)cc1 | 1.2 | 118 |  | IC50 (Adenylate cyclase type 1 [3]): 4.6 µM; IC50 (Adenylate cyclase type 8 [4]): 5.6 µM
5 | COc1ccc(C(=O)Nc2nnc(-c3cccs3)o2)cc1 |  | 97 | 10 | 
6 | O=C(Nc1nnc(-c2ccc(F)cc2)o1)c1ccc(F)cc1 |  | 100 | 14 | 
7 | CCOc1cccc2cc(-c3nnc(NC(=O)c4ccccc4SC)o3)oc12 | 1 | 127 |  | IC50 (Adenylate cyclase type 1 [3]): 11 µM; IC50 (Adenylate cyclase type 8 [4]): 11 µM
8 | Cc1ccc(C(=O)Nc2nnc(C3CCCCC3)o2)cc1C | 5.4 | 112 |  | 
9 | Cc1ccc(C(=O)Nc2nnc(-c3ccc4c(c3)CCCC4)o2)cc1 | 0.79 to 7.4 | 107 to 123 |  | Activity [5]: 275%; Activity [6]: 139%
10 | O=C(Nc1nnc(-c2ccc(F)cc2)o1)c1cccc(C(F)(F)F)c1 | 5.8 | 108 |  | 
11 | O=C(Nc1nnc(-c2ccc(F)cc2)o1)c1cccc(F)c1 |  | 104 | 35 | IC50 (Adenylate cyclase type 1 [3]): 11 µM
12 | O=C(Nc1nnc(-c2cccs2)o1)c1ccc(Br)cc1 |  | 110 | 41 | 
13 | Cc1ccc(C(=O)Nc2nnc(C3CCCCC3)o2)cc1C(F)(F)F | 1.9 | 139 |  | 
14 | O=C(Nc1nnc(-c2ccc(F)cc2)o1)c1ccc(-c2ccccc2)cc1 | 2.7 | 114 |  | 
15 | O=C(Nc1nnc(-c2cccs2)o1)c1ccccc1 |  | 97 | 18 | IC50 (Adenylate cyclase type 1 [3]): 28 µM
16 | COc1cccc(C(=O)Nc2nnc(-c3ccc4c(c3)OCCO4)o2)c1 |  | 103 | 18 | 
17 | CC(C)Oc1ccc(C(=O)Nc2nnc(-c3ccc4c(c3)OCCO4)o2)cc1 |  | 160 | 39 | 
18 | Cc1cc(C(=O)Nc2nnc(C3CCCCC3)o2)cc(C(F)(F)F)c1 | 2.9 | 125 |  | 
19 | O=C(Nc1nnc(-c2ccc3c(c2)OCCO3)o1)c1cccc(C(F)(F)F)c1 | 6.3 | 116 |  | 
20 | O=C(Nc1nnc(-c2ccc(F)cc2)o1)c1ccccc1 |  | 87 | 8 | 
21 | Cc1ccc(C(=O)Nc2nnc(-c3ccc4c(c3)CCCC4)o2)cc1C(F)(F)F | 0.5 | 115 |  | 

Row | Compound | Ratio IC50 (Homo sapiens) | viability at 1 h, 30 µM [1] [%] | inhibition (Adenylate cyclase type 8 [2]) [%] | also measured
22 | Cc1ccc(C(=O)Nc2nnc(-c3ccc4c(c3)OCCO4)o2)cc1C | 2.6 | 113 |  | 
23 | O=C(Nc1nnc(-c2ccc(F)cc2)o1)c1ccccc1F |  | 87 | 13 | inhibition (Adenylate cyclase type 1 [7]): 12%
24 | O=C(Nc1nnc(-c2ccc3c(c2)OCCO3)o1)c1ccc(Br)cc1 | 6.8 | 121 |  | Activity [5]: 198%; Activity [6]: 159%
25 | COc1cccc(C(=O)Nc2nnc(-c3ccc4c(c3)CCCC4)o2)c1 | 0.83 to 8.1 | 111 to 124 |  | 
26 | COc1ccc(C(=O)Nc2nnc(-c3ccc4c(c3)CCCC4)o2)cc1 | > 4.7 | 118 to 121 | 34 | 
27 | CC(C)Oc1ccc(C(=O)Nc2nnc(-c3cccs3)o2)cc1 |  | 73 to 81 | 24 to 35 | 
28 | O=C(Nc1nnc(-c2ccc3c(c2)OCCO3)o1)c1ccccc1 | > 1 | 87 | 24 | 
29 | COc1cc(C(=O)Nc2nnc(-c3ccc(F)cc3)o2)cc(C(F)(F)F)c1 | 5.8 | 108 |  | IC50 (Adenylate cyclase type 8 [4]): 29 µM
30 | O=C(Nc1nnc(C2CCCCC2)o1)c1cccc(F)c1 |  | 87 | 11 | IC50 (Adenylate cyclase type 1 [3]): 11 µM
31 | COc1cc(C(=O)Nc2nnc(C3CCCCC3)o2)cc(C(F)(F)F)c1 | 1.9 | 113 |  | 
32 | O=C(Nc1nnc(-c2ccc3c(c2)CCCC3)o1)c1ccc(Cl)cc1 | 2.4 | 97 |  | IC50 (Adenylate cyclase type 1 [3]): 1.5 µM; IC50 (Adenylate cyclase type 8 [4]): 3.6 µM
33 | O=C(Nc1nnc(-c2ccc3c(c2)CCCC3)o1)c1cccc(F)c1 | 4.2 | 94 |  | 
34 | Cc1cc(C(=O)Nc2nnc(-c3ccc4c(c3)CCCC4)o2)cc(C(F)(F)F)c1 | 0.26 | 116 |  | 
35 | CSc1cccc(C(=O)Nc2nnc(C3CCCCC3)o2)c1 | > 4.5 | 117 to 137 | 31 to 43 | 
36 | O=C(Nc1nnc(-c2ccc(F)cc2)o1)c1ccc(Br)cc1 |  | 103 | 33 | 
37 | CSc1cccc(C(=O)Nc2nnc(-c3ccc4c(c3)CCCC4)o2)c1 | 5.5 to 10 | 118 to 137 |  | 
38 | Cc1ccc(C(=O)Nc2nnc(-c3ccc(F)cc3)o2)cc1 | > 3.6 | 104 | 31 | Activity [5]: 341%; Activity [6]: 170%
39 | O=C(Nc1nnc(-c2ccc3c(c2)CCCC3)o1)c1ccc(F)cc1 | 3.7 | 110 |  | 
40 | COc1ccc(C(=O)Nc2nnc(-c3ccc(F)cc3)o2)cc1 |  | 82 | 20 | IC50 (Adenylate cyclase type 1 [3]): 13 µM
41 | O=C(Nc1nnc(C2CCCCC2)o1)c1ccc(F)cc1 |  | 95 | 7 | IC50 (Adenylate cyclase type 1 [3]): 13 µM
42 | CSc1cccc(C(=O)Nc2nnc(-c3cccs3)o2)c1 |  | 110 | 34 | 

Row | Compound | Ratio IC50 (Homo sapiens) | viability at 1 h, 30 µM [1] [%] | inhibition (Adenylate cyclase type 8 [2]) [%] | also measured
43 | COc1ccc(C(=O)Nc2nnc(C3CCCCC3)o2)cc1 |  | 82 | 6 | 
44 | O=C(Nc1nnc(C2CCCCC2)o1)c1ccccc1 |  | 87 | 2 | IC50 (Adenylate cyclase type 1 [3]): 25 µM
45 | CC(C)Oc1ccc(C(=O)Nc2nnc(-c3ccccc3)o2)cc1 | > 5.5 | 101 | 43 | IC50 (Adenylate cyclase type 1 [3]): 5.4 µM
46 | CSc1cccc(C(=O)Nc2nnc(-c3ccc4c(c3)OCCO4)o2)c1 |  | 109 | 37 | IC50 (Adenylate cyclase type 1 [3]): 9.5 µM
47 | CC(C)Oc1ccc(C(=O)Nc2nnc(-c3ccco3)o2)cc1 |  | 58 | 21 | inhibition (Adenylate cyclase type 1 [7]): 39%
48 | O=C(Nc1nnc(-c2ccc(F)cc2)o1)c1ccc(Cl)cc1 |  | 84 | 11 | 
49 | Cc1ccc(C(=O)Nc2nnc(-c3ccc4c(c3)OCCO4)o2)cc1 |  | 98 | 25 | IC50 (Adenylate cyclase type 1 [3]): 12 µM; Activity [5]: 218%; Activity [6]: 194%
50 | CC(C)Oc1ccc(C(=O)Nc2nnc(C3CCCCC3)o2)cc1 |  | 99 | 35 | 
51 | O=C(Nc1nnc(C2CCCCC2)o1)c1cccc(-c2ccccc2)c1 | 1 | 115 |  | 
52 | O=C(Nc1nnc(C2CCCCC2)o1)c1cccc(C(F)(F)F)c1 | > 3.6 | 102 |  | 
53 | COc1cccc(C(=O)Nc2nnc(-c3ccc(F)cc3)o2)c1 |  | 99 | 23 | 
54 | COc1cc(C(=O)Nc2nnc(-c3ccc4c(c3)CCCC4)o2)cc(C(F)(F)F)c1 | 1.1 | 121 |  | 
55 | O=C(Nc1nnc(-c2ccc(F)cc2)o1)c1ccc(S(=O)(=O)N2CCCCC2)cc1 |  | 119 | 38 | IC50 (Adenylate cyclase type 1 [3]): 16 µM
56 | Cc1ccc(C(=O)Nc2nnc(C3CCCCC3)o2)cc1 |  | 111 | 1 | IC50 (Adenylate cyclase type 1 [3]): 16 µM
57 | CC(C)Oc1ccc(C(=O)Nc2nnc(-c3ccc4c(c3)CCCC4)o2)cc1 | 0.73 to 1.2 | 124 to 129 |  | 
58 | CCc1ccc(C(=O)Nc2nnc(C3CCCCC3)o2)cc1 |  | 119 | 44 | 
59 | O=C(Nc1nnc(-c2ccc3c(c2)CCCC3)o1)c1ccc(Br)cc1 | 2.23 to 4.5 | 113 to 115 |  | Activity [5]: 160%; Activity [6]: 215%
60 | CCc1ccc(C(=O)Nc2nnc(-c3ccc(F)cc3)o2)cc1 |  | 95 | 32 | 
61 | CCc1ccc(C(=O)Nc2nnc(-c3ccc4c(c3)CCCC4)o2)cc1 | 1.7 | 114 |  | 
62 | O=C(Nc1nnc(C2CCCCC2)o1)c1ccc(Cl)cc1 |  | 89 | 10 | IC50 (Adenylate cyclase type 1 [3]): 14 µM
63 | O=C(Nc1nnc(-c2ccc3c(c2)CCCC3)o1)c1ccccc1 | 1.1 to 5.6 | 84 to 124 |  | 
